Results on 37 sequences are retold here after the array DNA melting data of Ke et al. (doi:10.1101/2024.01.08.574731).

The nature of series [1]: melting temperature; fluorescence melt of hairpins on a sequencing array, two-state fit, raised by 9.35 °C to match UV melts. Particulars: sodium 0.088 M. The method, boiled down:
(§1)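 Cy3 signals were normalised both to pre-quench Cy3 and to control constructs. They came from library hairpins carrying annealed Cy3 and quencher oligos on a sequenced MiSeq flow cell, imaged in 50 mM Na-HEPES pH 8.0, 25 mM NaCl, in 2.5 °C steps up to 60 °C. Bootstrapped two-state fits gave melting temperature and folding enthalpy, and four replicates were combined by inverse variance. Fitted temperatures were then raised by 9.35 °C to match UV melts.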

Series [2] in a line: folding enthalpy; higher = less favourable; fluorescence melt of hairpins on a sequencing array, two-state fit. The following applies: sodium 0.088 M. The method, boiled down:
as §1

On to GGCGAGGGAAACTTCGCC (((((.(....).))))), for which, in series [1], the Tm is 57.4 °C. Also, the folding enthalpy in series [2] is -50.1 kcal/mol.
Regarding GGCGATCGAAAGATAGCC (((.(((....))).))), the Tm in series [1] was determined as 58 °C. The folding enthalpy in series [2] is -47 kcal/mol.
On to GGCGATGGAAACATCACC ((.((((....)))).)), for which, in series [1], the Tm turned out to be 46.2 °C. In addition, the folding enthalpy in series [2] is -30.3 kcal/mol.
Regarding GGCGCAACGAAAGTTGCC (((..(((....)))))), the Tm in series [1] was 47 °C. Also, in series [2], the folding enthalpy was -8.29 kcal/mol.
Consider GGCGCACGAAAGTGGCC (((.(((....)))))), for which the Tm in series [1] came to 59.9 °C. Besides, the folding enthalpy in series [2] was -18.3 kcal/mol.
Consider GGCGCAGGAAACCACGCC ((((..(....)..)))), for which the Tm in series [1] came to 47.3 °C. In addition, in series [2], the folding enthalpy was -35.3 kcal/mol.
As to GGCGCAGGAAACTGCGTC (.(((((....))))).), the Tm in series [1] came out at 66.1 °C. The folding enthalpy in series [2] is -20.6 kcal/mol.
For GGCGCCGAAAGGCAGGCC ((((((....)))..))) the same measures were 64.9 °C and -25.1 kcal/mol.
In the case of GGCGCCGAAAGGCCTGCC ((((((....)))..))), in series [1], the Tm was determined as 50.8 °C. The folding enthalpy in series [2] is -16.6 kcal/mol.
In the case of GGCGCCGAAAGGCGAGCC ((((((....)))..))), the Tm in series [1] was found to be 57.6 °C. Besides, the folding enthalpy in series [2] was -11.4 kcal/mol.
For GGCGCCGAAAGGCTCGCC ((((((....)))..))) the same measures were 54.5 °C and -19.1 kcal/mol.
Taken in the same sequence, the figures for GGCGCCGAAAGGCTGGCC ((((((....)))..))) were 62.3 °C and -22.3 kcal/mol.
As to GGCGCCGGAAACGACGCC ((((.((....)).)))), the Tm in series [1] was 66.4 °C. Besides, the folding enthalpy in series [2] is -33.6 kcal/mol.
With GGCGCCGGAAACGGCACC ((.((((....)))).)), the Tm in series [1] amounted to 60.5 °C. The folding enthalpy in series [2] was -26.8 kcal/mol.
For GGCGCGACGAAAGTCGCC (((..(((....)))))), the Tm in series [1] worked out at 51.9 °C. In addition, the folding enthalpy in series [2] is -5.55 kcal/mol.
As to GGCGCGCCGAAAGGCGCC (((..(((....)))))), the Tm in series [1] worked out at 44.5 °C. In addition, the folding enthalpy in series [2] was -4.97 kcal/mol.
Regarding GGCGCGGGAAACCACGCC ((((.((....)).)))), the Tm in series [1] was 61 °C. The folding enthalpy in series [2] is -48.2 kcal/mol.
With GGCGCGTCGAAAGACGCC (((..(((....)))))), the Tm in series [1] was 47.8 °C. The folding enthalpy in series [2] is -7.03 kcal/mol.
Consider GGCGCTCGAAAGAGAGCC (((.(((....))).))), for which, in series [1], the Tm was 67.2 °C. Also, the folding enthalpy in series [2] is -36.8 kcal/mol.
For GGCGCTGGAAACAGCGTC (.(((((....))))).), the Tm in series [1] was determined as 65.9 °C. Besides, the folding enthalpy in series [2] was -23 kcal/mol.
In the case of GGCGGACGAAAGTCGGCC (((.(((....))).))), the Tm in series [1] came out at 69.3 °C. For the same sequence, the folding enthalpy in series [2] is -39.2 kcal/mol.
For GGCGGCGAAAGCCAGGCC ((((((....)))..))) the same measures were 62 °C and -18.8 kcal/mol.
For GGCGGCGAAAGCCGAGCC ((((((....)))..))) the same measures were 58 °C and -12.3 kcal/mol.
GGCGGCGAAAGCCTCGCC ((((((....)))..))): the Tm in series [1] worked out at 55.4 °C. The folding enthalpy in series [2] is -20.8 kcal/mol.
As to GGCGGCGAAAGCCTGCC ((((((....))).))), the Tm in series [1] amounted to 68.5 °C. The folding enthalpy in series [2] is -18.9 kcal/mol.
Regarding GGCGGCGAAAGCCTTGCC ((((((....)))..))), the Tm in series [1] amounted to 55.1 °C. In series [2], the folding enthalpy is -19.2 kcal/mol.
With GGCGGCTCGAAAGAGGCC (((..(((....)))))), the Tm in series [1] stood at 51.6 °C. The folding enthalpy in series [2] is -11.4 kcal/mol.
As to GGCGGGGCGAAAGCCGCC (((..(((....)))))), the Tm in series [1] was 68.6 °C. Besides, the folding enthalpy in series [2] is -19.9 kcal/mol.
Taken in the same sequence, the figures for GGCGGGGGAAACCCCACC ((.((((....)))).)) were 56.1 °C and -27.7 kcal/mol.
Regarding GGCGGGTCGAAAGACGCC (((..(((....)))))), in series [1], the Tm was found to be 58 °C. Also, the folding enthalpy in series [2] is -24.8 kcal/mol.
Regarding GGCGGTGGAAACATCGCC ((((.((....)).)))), the Tm in series [1] stood at 63.1 °C. Also, in series [2], the folding enthalpy was -38.6 kcal/mol.
As to GGCGTACGAAAGTATGCC (((.(((....))).))), in series [1], the Tm stood at 65.5 °C. Moreover, the folding enthalpy in series [2] was -41.9 kcal/mol.
Take GGCGTCACGAAAGTGGCC (((..(((....)))))): the Tm in series [1] is 50.3 °C. In addition, the folding enthalpy in series [2] was -15.2 kcal/mol.
For GGCGTCGAAAGACAAGCC ((((((....)))..))) the same measures were 55.2 °C and -43.4 kcal/mol.
On to GGCGTCGAAAGACAGGCC ((((((....)))..))), for which the Tm in series [1] turned out to be 55 °C. Besides, the folding enthalpy in series [2] is -31.3 kcal/mol.
For GGCGTCGCGAAAGCGGCC (((..(((....)))))), the Tm in series [1] was 58.7 °C. Moreover, in series [2], the folding enthalpy was -13 kcal/mol.
With GGCGTCGGAAACGATGCC (((.(((....))).))), in series [1], the Tm was found to be 65.7 °C. Besides, in series [2], the folding enthalpy is -38.2 kcal/mol.
